Data published in ChEMBL document CHEMBL1135710, “Novel mycophenolic adenine bis(phosphonate) analogues as potential differentiation agents against human leukemia” (J Med Chem, 2002).
Active and inactive are the calls of the source. The rule behind the calls is not given here.

Key:
K562 [1] = test: Compound effect on differentiation of K562 cells, % of benzidine positive cells at 1.6 uM; format: functional, Homo sapiens
K562 [2] = test: Compound effect on differentiation of K562 cells, % of benzidine positive cells at 1.0 uM; format: functional, Homo sapiens
[3] = molecular target: T1, Inosine-5'-monophosphate dehydrogenase 2 (Homo sapiens, UniProt P12268); test: Inhibitory activity against human Inosine-5'-monophosphate dehydrogenase 2 (IMPDH type II)
[4] = molecular target: T2, Inosine-5'-monophosphate dehydrogenase 1 (Homo sapiens, UniProt P20839); test: Inhibitory activity against human Inosine-5'-monophosphate dehydrogenase 1 (IMPDH type I)
How it was run: (§1)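 Human IMPDH isoforms type I and type II assayed separately. Substrate, cofactor and inhibitor were premixed, and the reaction was started by adding enzyme. Values are reported as Ki.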
Target sequence in this assay (P20839 whole entry, canonical isoform): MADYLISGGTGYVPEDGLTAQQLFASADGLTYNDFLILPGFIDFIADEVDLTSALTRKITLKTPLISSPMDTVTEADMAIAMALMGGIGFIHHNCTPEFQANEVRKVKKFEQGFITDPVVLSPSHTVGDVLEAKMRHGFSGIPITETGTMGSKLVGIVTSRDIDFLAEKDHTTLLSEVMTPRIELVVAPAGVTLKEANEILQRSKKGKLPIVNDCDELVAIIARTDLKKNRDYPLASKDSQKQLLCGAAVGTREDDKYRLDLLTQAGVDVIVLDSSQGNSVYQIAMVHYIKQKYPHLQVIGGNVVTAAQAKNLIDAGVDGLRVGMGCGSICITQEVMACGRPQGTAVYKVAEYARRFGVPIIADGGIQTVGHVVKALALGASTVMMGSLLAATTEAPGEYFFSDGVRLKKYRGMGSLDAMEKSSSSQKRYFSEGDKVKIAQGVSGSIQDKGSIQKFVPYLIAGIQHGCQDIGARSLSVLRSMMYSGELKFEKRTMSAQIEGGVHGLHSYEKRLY

K562 [5] = test: Concentration of the Antiproliferative compound required for the 50% inhibition of Growth against K562 cells; format: functional, cell-based; settings: Homo sapiens
K562 [6] = test: Compound effect on differentiation of K562 cells, % of benzidine positive cells at 1.5 uM; format: functional, Homo sapiens
K562 [7] = test: Compound effect on differentiation of K562 cells, % of benzidine positive cells at 100 uM; format: functional, Homo sapiens
K562 [8] = test: Compound effect on differentiation of K562 cells, % of benzidine positive cells at 14 uM; format: functional, Homo sapiens
[9] = molecular target: T1, Inosine-5'-monophosphate dehydrogenase 2; test: Inhibitory activity against human Inosine-5'-monophosphate dehydrogenase 2 (IMPDH type II);NA is not active; how it was run: as §1
[10] = molecular target: T2, Inosine-5'-monophosphate dehydrogenase 1; test: Inhibitory activity against human Inosine-5'-monophosphate dehydrogenase 1 (IMPDH type I);NA is not active; how it was run: as §1
Target sequence in this assay (P20839 2-514 limits assumed): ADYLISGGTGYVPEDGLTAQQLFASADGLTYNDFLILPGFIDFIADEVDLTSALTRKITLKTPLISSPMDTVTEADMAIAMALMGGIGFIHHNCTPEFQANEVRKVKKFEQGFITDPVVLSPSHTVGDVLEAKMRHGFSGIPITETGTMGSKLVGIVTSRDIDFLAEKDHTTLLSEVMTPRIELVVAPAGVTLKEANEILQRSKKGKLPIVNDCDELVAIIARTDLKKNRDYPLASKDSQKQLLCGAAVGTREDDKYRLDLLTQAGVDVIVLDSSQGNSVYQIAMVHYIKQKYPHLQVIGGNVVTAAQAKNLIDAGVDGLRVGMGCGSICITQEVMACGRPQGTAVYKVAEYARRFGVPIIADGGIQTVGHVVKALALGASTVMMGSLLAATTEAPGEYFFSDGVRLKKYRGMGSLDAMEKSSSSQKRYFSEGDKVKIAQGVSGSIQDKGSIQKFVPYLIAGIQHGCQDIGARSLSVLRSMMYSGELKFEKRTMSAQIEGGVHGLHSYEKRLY

[11] = molecular target: T1, Inosine-5'-monophosphate dehydrogenase 2; test: Inhibitory activity against human Inosine-5'-monophosphate dehydrogenase 2 (IMPDH type II); NA is not active; how it was run: as §1
[12] = molecular target: T2, Inosine-5'-monophosphate dehydrogenase 1; test: Inhibitory activity against human Inosine-5'-monophosphate dehydrogenase 1 (IMPDH type I); NA is not active; how it was run: as §1
Target sequence in this assay (P20839 2-514 limits assumed): as above

K562 [13] = test: Compound effect on differentiation of K562 cells, % of benzidine positive cells at 15 uM; format: functional, Homo sapiens
K562 [14] = test: Compound effect on differentiation of K562 cells, % of benzidine positive cells at 14.3 uM; format: functional, Homo sapiens
K562 [15] = test: Compound effect on differentiation of K562 cells, % of benzidine positive cells at 20 uM; format: functional, Homo sapiens
K562 [16] = test: Antiproliferative activity against K562 cells; format: functional, cell-based, Homo sapiens
K562 [17] = test: Compound effect on differentiation of K562 cells, % of benzidine positive cells at 10 uM; format: functional, Homo sapiens

## COc1c(C)c2c(c(O)c1CCOP(=O)(O)CP(=O)(O)OC[C@H]1O[C@@H](n3cnc4c(N)ncnc43)[C@H](O)[C@@H]1O)C(=O)OC2
K562 [1]
  Effect: 65.4%
K562 [2]
  Effect: 40.9%

## COc1c(C)c2c(c(O)c1C/C=C(\C)COP(=O)(O)CP(=O)(O)OC[C@@H]1O[C@H](n3cnc4c(N)ncnc43)[C@@H](O)[C@H]1O)C(=O)OC2
[3]
  Ki: 380 nM
[4]
  Ki: 520 nM
K562 [5]
  IC50: 0.1 µM
K562 [6]
  Effect: 95%
K562 [2]
  Effect: 63.3%

## COc1c(C)c2c(c(O)c1CCOP(=O)(O)CP(=O)(O)OCCc1c(O)c3c(c(C)c1OC)COC3=O)C(=O)OC2
[3]
  Ki: 470 nM
[4]
  Ki: 2300 nM
K562 [5]
  IC50: 2090 µM
K562 [7]
  Effect: 4.4%
K562 [2]
  Effect: 0.4%

## NC(=O)c1csc([C@H]2O[C@@H](COP(=O)(O)OP(=O)(O)OC[C@H]3O[C@@H](n4cnc5c(N)ncnc54)[C@H](O)[C@@H]3O)[C@H](O)[C@@H]2O)n1
K562 [8]
  Effect: 35%
K562 [2]
  Effect: 2.5%

## NC(=O)c1csc([C@@H]2O[C@H](COP(=O)(O)C(F)(F)P(=O)(O)OC[C@@H]3O[C@H](n4cnc5c(N)ncnc54)[C@@H](O)[C@H]3O)[C@@H](O)[C@H]2O)n1
[3]
  Ki: 300 nM
[4]
  Ki: 300 nM
K562 [8]
  Effect: 48%
K562 [2]
  Effect: 3.4%

## NC(=O)c1cccc([C@@H]2O[C@H](CO)[C@@H](O)[C@H]2O)c1
K562 [5]
  IC50: 1.5 µM
[9]
  NA: inactive
[10]
  NA: inactive

## NC(=O)c1csc([C@@H]2O[C@H](CO)[C@@H](O)[C@H]2O)n1 [TIAZOFURIN]
[11]
  NA: inactive
[12]
  NA: inactive
K562 [13]
  Effect: 80%
K562 [2]
  Effect: 5.3%

## NC(=O)c1csc([C@@H]2O[C@H](COP(=O)(O)CP(=O)(O)OC[C@@H]3O[C@H](n4cnc5c(N)ncnc54)[C@@H](O)[C@H]3O)[C@@H](O)[C@H]2O)n1
[3]
  Ki: 110 nM
K562 [14]
  Effect: 35%
[4]
  Ki: 110 nM
K562 [2]
  Effect: 2.4%

## NC(=O)c1cccc(C2OC(COP(=O)(O)CP(=O)(O)OC[C@@H]3OC(n4cnc5c(N)ncnc54)[C@@H](O)[C@H]3O)[C@@H](O)[C@H]2O)c1 (stereo partly specified)
[3]
  Ki: 950 nM
[4]
  Ki: 660 nM
K562 [5]
  IC50: 60 µM
K562 [13]
  Effect: 9.5%
K562 [2]
  Effect: 0.6%

## COc1c(C)c2c(c(O)c1CCOP(=O)(O)CP(=O)(O)O)C(=O)OC2
[3]
  Ki: 400 nM
[4]
  Ki: 890 nM
K562 [5]
  IC50: 43.2 µM
K562 [15]
  Effect: 67%
K562 [2]
  Effect: 3.3%

## COc1c(C)c2c(c(O)c1C/C=C(\C)CCC(=O)O)C(=O)OC2 [MYCOPHENOLIC ACID]
[4]
  Ki: 40 nM
K562 [16]
  IC50: 300 nM

## COc1c(C)c2c(c(O)c1C/C=C(/C)CCCOP(=O)(O)CP(=O)(O)OC[C@@H]1OC(n3cnc4c(N)ncnc43)[C@@H](O)[C@H]1O)C(=O)OC2 (stereo partly specified)
K562 [17]
  Effect: 90%
[3]
  Ki: 290 nM
[4]
  Ki: 330 nM
K562 [5]
  IC50: 1.5 µM
K562 [2]
  Effect: 9%
